NR2E3 ag-1: NR2E3 (human) agonism. GST-NR2E3/biotin-RetCOR TR-FRET, 1536-well. Q9Y5X4. AID 2300. inhibition of corepressor binding, % at 4.78 µM. 0.12% of 320,000 active;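 active = percent inhibition above the cutoff of mean plus 3 SD of all tested compounds, set per screening campaign, cut at about 20% in these data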;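 note: 0% = DMSO wells and 100% = biotin wells as full block of FRET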
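System: GST-tagged NR2E3 plus biotinylated RetCOR corepressor; Amount: 1.35 nM GST-tagged NR2E3 final; Dosing: single nominal compound dose of 4.8 µM; Schedule: 5 h incubation at 4 °C; Technique: TR-FRET with europium anti-GST and streptavidin-D2, 340 nm excitation; Controls: biotin wells as high control, 0.6% DMSO wells as low control.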
Rev-erbA mod: Rev-erb alpha (human) modulation; P20393; Rev-erbα–FITC-DNA binding, fluorescence polarization, 90 min; activity, % at 10 µM; 0.79% of 370,000 active;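 active = activity above about 14%, limit read from the data; passing the limit was not always enough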;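 note: 0% = DMSO wells with 35 nM protein and 100% = DMSO wells with 750 nM protein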
Target sequence (P20393 whole entry, looked up): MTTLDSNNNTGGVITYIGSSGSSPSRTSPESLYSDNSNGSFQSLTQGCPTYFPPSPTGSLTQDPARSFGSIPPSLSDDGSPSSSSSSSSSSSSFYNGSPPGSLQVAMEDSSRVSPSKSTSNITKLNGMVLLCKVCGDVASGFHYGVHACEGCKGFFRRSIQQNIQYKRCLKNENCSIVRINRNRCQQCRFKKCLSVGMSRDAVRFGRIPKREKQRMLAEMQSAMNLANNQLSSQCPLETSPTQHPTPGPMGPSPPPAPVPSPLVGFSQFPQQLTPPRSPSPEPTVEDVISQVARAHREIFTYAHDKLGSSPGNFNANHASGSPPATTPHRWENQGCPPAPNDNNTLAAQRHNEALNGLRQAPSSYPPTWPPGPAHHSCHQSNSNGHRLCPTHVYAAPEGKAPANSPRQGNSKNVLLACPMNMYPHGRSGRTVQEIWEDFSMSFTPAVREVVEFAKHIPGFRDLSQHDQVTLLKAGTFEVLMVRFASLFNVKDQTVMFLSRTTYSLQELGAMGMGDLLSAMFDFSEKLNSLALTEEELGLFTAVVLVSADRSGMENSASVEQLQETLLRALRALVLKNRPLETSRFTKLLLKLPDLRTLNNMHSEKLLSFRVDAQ
NR2E3 ag-2: activates human NR2E3 receptor. 0.35% of 360,000 active. inhibition of corepressor binding, % at 3.98 µM. AID 602229. CHO-S Gal4-NCOR/VP16-NR2E3 two-hybrid, luciferase;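 active = inhibition above the mean of all tested compounds plus 3 SD, cut at about 70% in these data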;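 note: 0% = DMSO with NR2E3 transfected cells and 100% = cells lacking NR2E3 construct; higher means lower luciferase signal from less NR2E3 corepressor binding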
PG9 binder: small molecules binding HIV-1 gp120 antibody PG9 | 0.43% of 360,000 active | AID 624416 | TR-FRET gp120-PG9 antibody binding | inhibition, % at 6.7 µM; in the data active = inhibition above about 8.5%
NR1D1 mod conf: confirmation of modulators of human Rev-erb alpha DNA binding; shares compounds with Rev-erbA mod; Rev-erb alpha FITC-DNA binding, fluorescence polarization, 90 min; activation, % at 25 µM; 61% of 3,000 active; AID 1259319;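 active = activation at or above a set limit, or at least 3 SD above the negative control mean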;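 note: 0% = 35 nM protein with DMSO and 100% = 750 nM protein high control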
RORg counter: RORgamma DNA-binding activity, dose-response counter-screen; purified RORgamma protein-FITC-DNA binding, fluorescence polarization; 8% of 910 active; IC50, µM; shares compounds with Rev-erbA mod;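 active = Compounds whose fitted half-maximal concentration for disrupting protein-DNA binding is below 10 micromolar; the record names Rev-erb in its text, so the target is in doubt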
Active calls of the source: *; i = inactive; nt = no result given. Compounds with a hit are over-represented: about 1.4% of the library has one in this group of screens.

SMILES	NR2E3 ag-1	Rev-erbA mod	NR2E3 ag-2	PG9 binder	NR1D1 mod conf	others
COc1nc(-c2ccccc2)ccc1-c1noc(-c2cccs2)n1	1	59*	-89	2	40*	RORg counter=>40
CCOC(=O)c1cc(-c2ccc(F)cc2)nc2c1c(=O)[nH]c(=O)n2Cc1ccccc1	2	-9	10	0	nt
COc1ccc(C2Nc3ccccc3C(=O)N2c2ccc(F)cc2)cc1CSc1ccccn1 (centres undefined)	-8	30*	-6	-8	15
Cc1cccc(NC(=O)CSc2nnc(-c3cc(C)n(-c4ccccc4)c3C)o2)c1C	1	3	-21	-2	nt
CCOC(Cn1c(SCc2cc(C(C)=O)ccc2OC)nc2ccccc2c1=O)OCC	2	34*	-21	0	34*	RORg counter=>40
Cn1nc(CC(=O)Nc2ccc3c(c2)CCC3)c2ccccc2c1=O	nt	20*	26	-1	17*
COc1ccc(CNC(=O)COC(=O)c2cc(-c3ccc(Cl)s3)nc3ccccc23)cc1	4	121*	-19	6	61*
COc1ccc(OC)c(NC(=O)C(CCSC)NS(=O)(=O)c2cccs2)c1 (centres undefined)	6	8	12	1	nt
N#Cc1ccc(C#Cc2ccc3oc4ccccc4c(=O)c3c2)cc1	nt	16*	-5	-1	17
CCOC(=O)c1sc(NC(=O)c2ccc(S(=O)(=O)N3CCCCCC3)cc2)nc1-c1ccccc1	0	29*	-4	-2	5
CCN(CC)CCNC(Cc1ccccc1)c1cccc(OC)c1 (centres undefined)	nt	-4	-43	1	nt
Cc1ccc(S(=O)(=O)NCc2ccccn2)c(C)c1C	4	-4	0	-3	nt
CC(=O)Nc1ccc(S(=O)(=O)N(C)c2ccc(OCCOc3cccc(C)c3)cc2)cc1	nt	1	19	-2	nt
COC(=O)c1c(C)[nH]c(C(=O)CN(C)CC(=O)Nc2cccc(F)c2)c1C	5	6	-32	-1	nt
COc1ccc(-n2nnnc2SCC(=O)c2ccc3c(c2)OCCO3)cc1	-3	63*	0	8	64*
O=C(CN1CCN(S(=O)(=O)N2CCOCC2)CC1)Nc1cc(Cl)cc(Cl)c1	0	1	-29	-1	nt
Cc1cc(=O)n2[nH]c(=O)c(N=Nc3ccccc3)c2[nH]1	-5	8	-11	-12	nt
O=C(CSc1ccc2ccccc2n1)c1ccc2c(c1)OCO2	-1	4	-152	-4	nt
COc1ccc(C(C)(C)C)cc1NC(=O)C1=CC=CN2CCS(=O)(=O)N=C12	nt	24*	6	1	30*	RORg counter=i
Cc1ccc(-c2nn(-c3ccccc3)cc2/C=N/NC(=O)CSc2nnc(C)n2-c2ccccc2)cc1	1	-3	-58	0	nt
Cc1ccc(N(CC(=O)NC(C)(C)C)C(=O)CCC(=O)Nc2nccs2)c(C)c1	nt	5	-37	-1	nt
O=C(Nc1ccc(Cl)cc1)c1csc(COCCO)n1	nt	-6	-60	-2	nt
COc1ccc(/C=C2\NC(=O)C(C=NCc3ccccc3)=C2O)cc1	4	1	5	-4	nt
N#Cc1c(N)oc(-c2cccs2)c1-c1cccs1	5	24*	-20	3	34*
Cc1cc(C)c(C(=O)Nc2cccc(F)c2)c(Cl)n1	2	1	-4	-2	nt
SMILES	NR2E3 ag-1	Rev-erbA mod	NR2E3 ag-2	PG9 binder	NR1D1 mod conf	others
O=C(Nc1ccc2nn(-c3ccccc3)nc2c1)c1ccc2c(c1)OCO2	-13	23*	2	-19	28*
Cc1nc(NCCc2ccc(Cl)cc2)c2nnn(Cc3ccccc3)c2n1	-1	40*	-19	-1	35*	RORg counter=i
COC(=O)Cn1c(=NC(=O)CCS(=O)(=O)c2ccccc2)sc2c(OC)ccc(OC)c21	4	82*	-18	-1	39*	RORg counter=>40
O=C(c1ccco1)N1CCN(Cc2nnnn2CC2CCCO2)CC1 (centres undefined)	-2	-5	2	-2	nt
CCOC(=O)/C(=C\C=C1/Sc2cc(OCC)c(OCC)cc2N1CC)C(C)=O	-5	112*	11	-13	42*	RORg counter=>40
COc1cc(/C=C(\C#N)c2nc3ccccc3[nH]2)cc(OC)c1O	-2	31*	-55	-22	46*	RORg counter=>40
O=C(O)c1cc2nc(-c3cccs3)cc(C(F)(F)F)n2n1	0	-20	5	-1	nt
Cc1cc(C(F)(F)F)c(C#N)c(N2CCOCC2)n1	-2	-3	-22	0	nt
O=C(Nc1ccccc1)/C(=C\c1cccs1)NC(=O)c1ccccc1	5	1	-2	-3	nt
N#Cc1c(N)nc2c(c1-c1cccs1)CCCC2	2	2	-12	-1	nt
O=S(=O)(Cc1cc(NCc2ccccc2)nc(-c2ccncc2)n1)c1ccccc1	1	17*	-17	-1	44*	RORg counter=>40
Cc1cc(OC(C)C(=O)NCc2ccccn2)c2c(C)c(Cc3ccccc3)c(=O)oc2c1 (centres undefined)	-4	86*	11	0	142*	RORg counter=>40
CCn1c(SCc2nc3ccccc3nc2C)nnc1-c1cccs1	1	5	0	-2	nt
Cc1cccn2c(=O)c3cc(C(=O)O)n(C)c3nc12	0	-5	16	1	nt
CCOC(=O)c1nn(-c2ccccc2)c(=O)cc1SC1CCCCC1	-1	29*	-6	1	26*
Cc1cccc(NCN2C(=O)c3ccncc3C2=O)n1	0	1	-22	1	nt
Cc1cc(=O)oc2cc(OCC3CC(c4ccc(Br)cc4)=NO3)ccc12 (centres undefined)	1	55*	-12	1	46*	RORg counter=2.1*
CSc1cc(CS(=O)(=O)c2ccccc2)nc(-c2ccccc2)n1	0	20*	7	-1	28*
CCOc1cc(Cl)c(NC(C)=O)cc1OCC	1	1	-5	-2	nt
CC(=O)Nc1nc(CC(C)C)cc2c1c(=O)oc1ccccc12	2	27*	-15	6	3
COc1cccc(-n2c(O)c(C=NCc3ccccn3)c3ccccc3c2=O)c1	4	2	-26	2	nt
CCCN=C1NC(=O)C(CC(=O)NCCc2ccccc2)S1 (centres undefined)	-4	-4	-4	0	nt
Cc1cc(NC(=O)CSc2nc3c(cc2C#N)CCC3)no1	4	23*	-192	-2	9
COc1ccc(NC(=O)C2Cc3c(-c4ccc(Cl)cc4)ccnc3O2)cn1 (centres undefined)	nt	1	-45	-2	nt
CCOc1ccccc1N=Cc1c(O)c2ccccc2oc1=O	-2	36*	-32	2	10
Cc1nc(SCC(=O)Nc2sccc2C(N)=O)c2c(C)c(C)sc2n1	nt	-5	31	-1	nt
Cc1cc(C)c2cc(C#N)c(SCC(=O)NCC3CCCO3)nc2c1 (centres undefined)	2	103*	-14	0	88*	RORg counter=i

Source: PubChem (several laboratories)
